Data reported in ChEMBL document CHEMBL3627646, “Synthesis and biological activity of amino acid derivatives of avarone and its model compound” (Bioorg Med Chem, 2015).
≈ marks a conversion by molar mass, not a printed value.

Experiments:
[1] = tested on: A549; assay: Cytotoxicity against human A549 cells assessed as cell survival after 72 hrs by MTT assay; assay type: functional, cell-based; conditions: A549, 72 h
Outline: (§1)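 Cells seeded (HeLa 2000, MDA-MB-453 3000, others 5000 per well), treated 24 h later (K562 after 2 h). Five double-diluted final concentrations, 200–12.5 μM, from 10 mM DMSO stocks, in RPMI-1640 with 10% FBS, pH 7.2, 72 h. MTT 4 h at 37 °C, SDS added, A570 read next day. Survival relative to medium control; IC50 from survival curves; triplicate; cisplatin positive control.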

[2] = tested on: Clostridium sporogenes; assay: Antibacterial activity against Clostridium sporogenes ATCC 19404 after 24 hrs by microbroth double dilution method; assay type: functional; conditions: ATCC 19404, 24 h
Outline: (§2)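 Microbroth double dilution in Mueller Hinton broth; compound stock 10 mg/mL in DMSO serially halved across rows. Wells inoculated with 10 μL culture at 10^6 cells/mL, incubated 37 °C for 24 h. Amikacin row as positive control, DMSO row as negative control. MIC taken as lowest concentration inhibiting bacterial growth.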

[3] = tested on: Aspergillus brasiliensis; assay: Antifungal activity against Aspergillus brasiliensis ATCC 16404 after 24 hrs by microbroth double dilution method; assay type: functional; conditions: ATCC 16404, 24 h
[4] = tested on: Kocuria rhizophila; assay: Antibacterial activity against Kocuria rhizophila ATCC 9341 after 24 hrs by microbroth double dilution method; assay type: functional; conditions: ATCC 9341, 24 h; outline: as §2
[5] = tested on: Artemia salina; assay: Cytotoxicity in Brine shrimp assessed as nauplii mortality after 24 hrs; assay type: organism-based; conditions: in vivo
Outline: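 Artemia salina eggs hatched in aerated tap water with dried yeast at 18–20 °C under illumination for 48 h, and freshly hatched nauplii were used. Compounds in DMSO (0.01–1 mg) were added to 950 µL artificial seawater containing 10–20 nauplii, with 5% final DMSO. After 24 h under illumination at room temperature, dead and surviving nauplii were counted and statistically analysed.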

[6] = tested on: HeLa; assay: Cytotoxicity against human HeLa cells assessed as cell survival after 72 hrs by MTT assay; assay type: functional, cell-based; outline: as §1
[7] = tested on: Salmonella enterica; assay: Antibacterial activity against Salmonella enterica ATCC 13076 after 24 hrs by microbroth double dilution method; assay type: functional; conditions: ATCC 13076, 24 h; outline: as §2
[8] = tested on: Bacillus subtilis; assay: Antibacterial activity against Bacillus subtilis ATCC 6633 after 24 hrs by microbroth double dilution method; assay type: functional; conditions: ATCC 6633, 24 h; outline: as §2
[9] = tested on: Escherichia coli; assay: Antibacterial activity against Escherichia coli ATCC 25922 after 24 hrs by microbroth double dilution method; assay type: functional; conditions: ATCC 25922, 24 h; outline: as §2
[10] = tested on: Pseudomonas aeruginosa; assay: Antibacterial activity against Pseudomonas aeruginosa ATCC 9027 after 24 hrs by microbroth double dilution method; assay type: functional; conditions: ATCC 9027, 24 h; outline: as §2
[11] = tested on: MRC5; assay: Cytotoxicity against human MRC5 cells assessed as cell survival after 72 hrs by MTT assay; assay type: cell-based; conditions: MRC5, 72 h; outline: as §1
[12] = tested on: Micrococcus flavus; assay: Antibacterial activity against Micrococcus flavus ATCC 10240 after 24 hrs by microbroth double dilution method; assay type: functional; conditions: ATCC 10240, 24 h; outline: as §2
[13] = tested on: Staphylococcus aureus; assay: Antibacterial activity against Staphylococcus aureus ATCC 6538 after 24 hrs by microbroth double dilution method; assay type: functional; conditions: ATCC 6538, 24 h; outline: as §2
[14] = tested on: Candida albicans; assay: Antifungal activity against Candida albicans ATCC 10231 after 24 hrs by microbroth double dilution method; assay type: functional; conditions: ATCC 10231, 24 h
[15] = tested on: MDA-MB-453; assay: Cytotoxicity against human MDA-MB-453 cells assessed as cell survival after 72 hrs by MTT assay; assay type: functional, cell-based; conditions: MDA-MB-453, 72 h; outline: as §1
[16] = tested on: Proteus hauseri; assay: Antibacterial activity against Proteus hauseri ATCC 13315 after 24 hrs by microbroth double dilution method; assay type: functional; conditions: ATCC 13315, 24 h; outline: as §2
[17] = Cytotoxicity against human Fem-X cells assessed as cell survival after 72 hrs by MTT assay; assay type: functional, cell-based; outline: as §1
[18] = tested on: Saccharomyces cerevisiae; assay: Antifungal activity against Saccharomyces cerevisiae ATCC 9763 after 24 hrs by microbroth double dilution method; assay type: functional; conditions: ATCC 9763, 24 h
[19] = tested on: Micrococcus luteus; assay: Antibacterial activity against Micrococcus luteus ATCC 4698 after 24 hrs by microbroth double dilution method; assay type: functional; conditions: ATCC 4698, 24 h; outline: as §2
[20] = tested on: K562; assay: Cytotoxicity against human K562 cells assessed as cell survival after 72 hrs by MTT assay; assay type: functional, cell-based; conditions: K562, 72 h; outline: as §1

Row | Structure (SMILES) | IC50 [1] [µM] | MIC [2] [µM] | MIC [3] [µM] | MIC [4] [µM] | LC50 [5] [ppm] | IC50 [6] [µM] | MIC [7] [µM] | MIC [8] [µM] | MIC [9] [µM] | MIC [10] [µM] | IC50 [11] [µM] | MIC [12] [µM] | MIC [13] [µM] | MIC [14] [µM] | IC50 [15] [µM] | MIC [16] [µM] | IC50 [17] [µM] | MIC [18] [µM] | MIC [19] [µM] | IC50 [20] [µM]
1 | CC(C)(C)C1=CC(=O)C=CC1=O | 47 | 475 (≈ 78 µg/mL) | 122 (≈ 20 µg/mL) | 475 (≈ 78 µg/mL) | 27.4 | 44.1 | 475 (≈ 78 µg/mL) | 238 (≈ 39 µg/mL) | 238 (≈ 39 µg/mL) | 475 (≈ 78 µg/mL) | > 200 | 475 (≈ 78 µg/mL) | 238 (≈ 39 µg/mL) | 122 (≈ 20 µg/mL) | 56.8 | 475 (≈ 78 µg/mL) | 41.6 | 238 (≈ 39 µg/mL) | 238 (≈ 39 µg/mL) | 15.5
2 | CC1=CCC[C@H]2[C@](C)(CC3=CC(=O)C(N4CCC[C@H]4C(=O)O)=CC3=O)[C@@H](C)CC[C@]12C | 49.2 | 369 (≈ 157 µg/mL) | 735 (≈ 313 µg/mL) | 735 (≈ 313 µg/mL) | 706.6 | 36.2 | 183 (≈ 77.9 µg/mL) | 183 (≈ 77.9 µg/mL) | 91.5 (≈ 39 µg/mL) | 183 (≈ 77.9 µg/mL) | 96 | 183 (≈ 77.9 µg/mL) | 91.5 (≈ 39 µg/mL) | 23 (≈ 9.79 µg/mL) | 60.6 | 183 (≈ 77.9 µg/mL) | 39.6 | 45.8 (≈ 19.5 µg/mL) | 91.5 (≈ 39 µg/mL) | 35.4
3 | CC(C)(C)C1=CC(=O)C(N2CCC[C@H]2C(=O)O)=CC1=O | 186 | 2260 (≈ 626 µg/mL) | 2260 (≈ 626 µg/mL) | 2260 (≈ 626 µg/mL) | 883.4 | 44.9 | 2260 (≈ 626 µg/mL) | 1130 (≈ 313 µg/mL) | 567 (≈ 157 µg/mL) | 2260 (≈ 626 µg/mL) | > 200 | 2260 (≈ 626 µg/mL) | 567 (≈ 157 µg/mL) | 567 (≈ 157 µg/mL) | 67.2 | 2260 (≈ 626 µg/mL) | 87.3 | 567 (≈ 157 µg/mL) | 567 (≈ 157 µg/mL) | 49.2
4 | CC(C)(C)C1=CC(=O)C=C(N[C@@H](Cc2ccccc2)C(=O)O)C1=O | 164 | 1910 (≈ 626 µg/mL) | 957 (≈ 313 µg/mL) | 1910 (≈ 626 µg/mL) | 196.8 | 66.3 | 1910 (≈ 626 µg/mL) | 1910 (≈ 626 µg/mL) | 480 (≈ 157 µg/mL) | 1910 (≈ 626 µg/mL) | > 200 | 1910 (≈ 626 µg/mL) | 480 (≈ 157 µg/mL) | 480 (≈ 157 µg/mL) | 68 | 1910 (≈ 626 µg/mL) | 67.3 | 119 (≈ 39 µg/mL) | 480 (≈ 157 µg/mL) | 82.3
5 | C[C@H](NC1=CC(=O)C=C(C(C)(C)C)C1=O)C(=O)O | > 200 | 2490 (≈ 626 µg/mL) | 1240 (≈ 312 µg/mL) | 4980 (≈ 1250 µg/mL) | 393.8 | 89.1 | 2490 (≈ 626 µg/mL) | 2490 (≈ 626 µg/mL) | 1250 (≈ 313 µg/mL) | 2490 (≈ 626 µg/mL) | > 200 | 2490 (≈ 626 µg/mL) | 1250 (≈ 313 µg/mL) | 626 (≈ 157 µg/mL) | 112 | 4980 (≈ 1250 µg/mL) | 20.1 | 626 (≈ 157 µg/mL) | 1250 (≈ 313 µg/mL) | 77.6
6 | CSCC[C@H](NC1=CC(=O)C=C(C(C)(C)C)C1=O)C(=O)O | > 200 | 2010 (≈ 626 µg/mL) | 2010 (≈ 626 µg/mL) | 2010 (≈ 626 µg/mL) | 360.2 | 77.4 | 2010 (≈ 626 µg/mL) | 2010 (≈ 626 µg/mL) | 1010 (≈ 313 µg/mL) | 2010 (≈ 626 µg/mL) | > 200 | 2010 (≈ 626 µg/mL) | 1010 (≈ 313 µg/mL) | 505 (≈ 157 µg/mL) | 151 | 2010 (≈ 626 µg/mL) | 34.8 | 505 (≈ 157 µg/mL) | 505 (≈ 157 µg/mL) | 88.5
7 | CC(C)C[C@H](NC1=CC(=O)C=C(C(C)(C)C)C1=O)C(=O)O | 97.9 | 2130 (≈ 625 µg/mL) | 1070 (≈ 313 µg/mL) | 2130 (≈ 625 µg/mL) | 104.8 | 57.2 | 2130 (≈ 625 µg/mL) | 2130 (≈ 625 µg/mL) | 266 (≈ 78 µg/mL) | 4260 (≈ 1250 µg/mL) | > 200 | 2130 (≈ 625 µg/mL) | 266 (≈ 78 µg/mL) | 536 (≈ 157 µg/mL) | 84.9 | 2130 (≈ 625 µg/mL) | 39.4 | 133 (≈ 39 µg/mL) | 266 (≈ 78 µg/mL) | 76.5
8 | CC(C)[C@@H](NC1=CC(=O)C=C(C(C)(C)C)C1=O)C(=O)O | 154 | 2240 (≈ 626 µg/mL) | 2240 (≈ 626 µg/mL) | 4480 (≈ 1250 µg/mL) | 574.9 | 96.5 | 4480 (≈ 1250 µg/mL) | 2240 (≈ 626 µg/mL) | 1120 (≈ 313 µg/mL) | 2240 (≈ 626 µg/mL) | > 200 | 2240 (≈ 626 µg/mL) | 1120 (≈ 313 µg/mL) | 563 (≈ 157 µg/mL) | 133 | 4480 (≈ 1250 µg/mL) | 24.6 | 563 (≈ 157 µg/mL) | 1120 (≈ 313 µg/mL) | 57.8
